Experimental findings from ChEMBL document CHEMBL2040792, “New chromene scaffolds for adenosine A(2A) receptors: synthesis, pharmacology and structure-activity relationships” (Eur J Med Chem, 2012) are described below.

Some results are limits rather than exact numbers.

Experiment [1] has as its target T1, Adenosine receptor A1 (Homo sapiens) (UniProt P30542).
T1 sequence (whole entry): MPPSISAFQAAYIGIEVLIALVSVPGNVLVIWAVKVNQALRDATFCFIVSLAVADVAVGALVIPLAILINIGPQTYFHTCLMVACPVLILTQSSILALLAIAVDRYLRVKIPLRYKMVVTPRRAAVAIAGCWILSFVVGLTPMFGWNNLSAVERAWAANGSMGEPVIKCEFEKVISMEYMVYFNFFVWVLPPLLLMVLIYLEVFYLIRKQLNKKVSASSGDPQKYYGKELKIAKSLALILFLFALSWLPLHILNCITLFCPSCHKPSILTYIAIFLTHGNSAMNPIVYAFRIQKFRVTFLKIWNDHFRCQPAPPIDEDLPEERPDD
Nature of the experiment: Displacement of [3H]DPCPX from human adenosine A1 receptor expressed in CHO cells at 10 uM after 60 mins by beta scintillation counting. It counts as cell-based. In short, it runs like this: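 CHO-A1 membranes (15 µg protein) in Hepes/NaCl/MgCl2 buffer with adenosine deaminase, pH 7.4. Test compound at 10 µM with 2 nM [3H]DPCPX, 60 min at 25 °C, in duplicate. Nonspecific binding with 10 µM (R)-PIA. Percent inhibition read after filtration.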

Experiment [2] addresses T2, Adenosine receptor A2a (Homo sapiens, UniProt P29274). The experiment is described as follows: Displacement of [3H]ZM241385 from human adenosine A2A receptor expressed in human HeLa cells at 10 uM after 30 mins by beta scintillation counting. The format is cell-based. In short, it runs like this:
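Single-point screen at 10 µM on HeLa-A2A membranes (10 µg protein), Tris/EDTA/MgCl2 buffer with adenosine deaminase, pH 7.4. 3 nM [3H]ZM241385, 30 min at 25 °C, in duplicate. Nonspecific binding with 50 µM NECA. Percent inhibition.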

For experiment [3], the target named is T2, Adenosine receptor A2a. The experiment is described as follows: Displacement of [3H]ZM241385 from human adenosine A2A receptor expressed in human HeLa cells after 30 mins by beta scintillation counting. The format is cell-based. In short, it runs like this:
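HeLa-A2A membranes (10 µg protein) in 50 mM Tris-HCl, 1 mM EDTA, 10 mM MgCl2, 2 UI/mL adenosine deaminase, pH 7.4, with 3 nM [3H]ZM241385. Nonspecific binding with 50 µM NECA. Incubated 30 min at 25 °C, in duplicate. Six concentrations (10 nM-100 µM); IC50 by nonlinear regression, converted to Ki by Cheng-Prusoff.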

For experiment [4], the target named is T3, Adenosine receptor A2b (Homo sapiens) (UniProt P29275).
T3 sequence (whole entry): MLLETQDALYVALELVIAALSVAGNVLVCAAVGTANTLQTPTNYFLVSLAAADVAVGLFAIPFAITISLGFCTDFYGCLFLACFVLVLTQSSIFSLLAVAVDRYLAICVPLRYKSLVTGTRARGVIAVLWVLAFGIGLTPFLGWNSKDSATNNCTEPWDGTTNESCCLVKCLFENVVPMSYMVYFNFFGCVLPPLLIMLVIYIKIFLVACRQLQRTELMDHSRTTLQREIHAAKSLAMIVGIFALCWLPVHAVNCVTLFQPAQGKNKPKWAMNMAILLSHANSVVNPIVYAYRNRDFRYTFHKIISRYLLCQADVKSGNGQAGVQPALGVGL
Nature of the experiment: Displacement of [3H]DPCPX from human adenosine A2B receptor expressed in HEK293 cells at 10 uM after 30 mins by beta scintillation counting. It counts as cell-based. In short, it runs like this:
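Percent inhibition at 10 µM in HEK-293-A2B membranes (18 µg protein), pH 6.5 Tris buffer with benzamidine, bacitracin and adenosine deaminase. 35 nM [3H]DPCPX, 30 min at 25 °C, in duplicate. Nonspecific binding with 400 µM NECA.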

Experiment [5] concerns the target T4, Adenosine receptor A3 (Homo sapiens) (UniProt P0DMS8).
T4 sequence (whole entry): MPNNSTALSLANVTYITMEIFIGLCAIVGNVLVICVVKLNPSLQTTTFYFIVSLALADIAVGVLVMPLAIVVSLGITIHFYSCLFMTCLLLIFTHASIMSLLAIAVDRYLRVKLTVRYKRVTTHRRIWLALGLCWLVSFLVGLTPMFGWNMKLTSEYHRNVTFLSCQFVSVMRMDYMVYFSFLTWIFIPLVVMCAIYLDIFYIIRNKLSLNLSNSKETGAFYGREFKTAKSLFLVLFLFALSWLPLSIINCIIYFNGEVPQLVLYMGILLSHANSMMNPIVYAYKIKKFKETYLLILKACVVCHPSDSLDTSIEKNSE
The experiment is described as follows: Displacement of [3H]NECA from human adenosine A3 receptor expressed in human HeLa cells at 10 uM after 180 mins by beta scintillation counting. It counts as cell-based. In short, it runs like this:
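HeLa-A3 membranes (90 µg protein) in 50 mM Tris-HCl, 1 mM EDTA, 5 mM MgCl2, 2 UI/mL adenosine deaminase, pH 7.4. Test compound at 10 µM with 30 nM [3H]NECA, 180 min at 25 °C, in triplicate. Nonspecific binding with 100 µM (R)-PIA. Percent inhibition read after GF/B filtration.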

Experiment [6] has as its target T2, Adenosine receptor A2a. The experiment is described as follows: Antagonist activity at human adenosine A2A receptor expressed in CHO cells assessed as inhibition of NECA-induced cAMP accumulation incubated for 15 mins prior to NECA-induction measured after 15 mins by enzyme immunoassay relative to control. It counts as functional, cell-based. The essentials: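 Stably transfected CHO cells grown with dialyzed FBS, washed in DMEM F-12 with 25 mM HEPES pH 7.4 and 30 μM rolipram. Antagonist preincubated 15 min, then NECA (0.1 nM-1 mM) added for a further 15 min. cAMP measured by enzyme immunoassay. NECA curves fitted to a sigmoidal equation; pKB derived from the EC50 shift at one antagonist concentration.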

A further experiment deals with T5, Adenosine receptor A1 (Homo sapiens, UniProt P30542).
T5 sequence (P30542 whole entry): T1 sequence (whole entry)
Nature of the experiment: Displacement of [3H]DPCPX from human adenosine A1 receptor expressed in CHO cells after 60 mins by beta scintillation counting. The format is cell-based. In short, it runs like this: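 CHO-A1 membranes (15 µg protein) in 20 mM Hepes, 100 mM NaCl, 10 mM MgCl2, 2 UI/ml adenosine deaminase, pH 7.4, with 2 nM [3H]DPCPX. Nonspecific binding defined with 10 µM (R)-PIA. Incubated 60 min at 25 °C, run in duplicate, then filtered. Six concentrations tested (10 nM-100 µM); IC50 from nonlinear regression, Ki by Cheng-Prusoff.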

The target in a further experiment is T6, Adenosine receptor A2b (Homo sapiens, UniProt P29275).
T6 sequence (P29275 whole entry): T3 sequence (whole entry)
Nature of the experiment: Displacement of [3H]DPCPX from human adenosine A2B receptor expressed in HEK293 cells after 30 mins by beta scintillation counting. It counts as cell-based. The essentials: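 HEK-293-A2B membranes (18 µg protein) in 50 mM Tris-HCl, 1 mM EDTA, 10 mM MgCl2, 0.1 mM benzamidine, 10 µg/mL bacitracin, 2 UI/mL adenosine deaminase, pH 6.5, with 35 nM [3H]DPCPX. Nonspecific binding with 400 µM NECA. Incubated 30 min at 25 °C, in duplicate. Six concentrations (10 nM-100 µM); IC50 by nonlinear regression, Ki by Cheng-Prusoff.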

T2 sequence (P29274 whole entry): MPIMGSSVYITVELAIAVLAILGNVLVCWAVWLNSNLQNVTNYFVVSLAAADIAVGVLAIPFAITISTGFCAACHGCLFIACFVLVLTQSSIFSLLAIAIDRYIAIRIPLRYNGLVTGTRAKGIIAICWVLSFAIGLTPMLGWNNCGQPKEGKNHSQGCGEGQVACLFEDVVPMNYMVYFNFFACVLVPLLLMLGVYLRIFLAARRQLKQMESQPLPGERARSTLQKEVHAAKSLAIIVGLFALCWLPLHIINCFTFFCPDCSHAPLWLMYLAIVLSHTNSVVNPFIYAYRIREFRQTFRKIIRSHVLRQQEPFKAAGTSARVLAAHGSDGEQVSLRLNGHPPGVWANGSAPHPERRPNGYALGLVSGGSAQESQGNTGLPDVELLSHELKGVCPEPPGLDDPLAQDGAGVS

In the case of `COc1cccc2cc(C(=O)NCCCOCCCCOCCCNC(=O)c3cc4cccc(OC)c4oc3=N)c(=N)oc12`, the inhibition is 30% in experiment [1], > 70% at Adenosine receptor A2a [2], 44% in experiment [4] and 23% in experiment [5]. This compound had a Ki on Adenosine receptor A2a [3] of 0.398 µM. Further, the pKb on Adenosine receptor A2a [6] was found to be 6.36.

On to `COc1cccc2cc(C(=O)NC3CCCC3)c(=N)oc12`, for which the inhibition in experiment [1] is > 70%; at Adenosine receptor A2a [2] it was > 70%; in experiment [4], 47%; in experiment [5], 20%. Besides, the inhibitory constant (Ki) on Adenosine receptor A1 was 3.16 µM; on Adenosine receptor A2a [3] it was 0.398 µM.

Turning to `COc1cccc2cc(C(N)=O)c(=N)oc12`, the inhibition was > 70% in experiment [1], > 70% on Adenosine receptor A2a [2], > 70% in experiment [4] and 33% in experiment [5]. Moreover, the Ki is 0.398 µM on Adenosine receptor A1, 0.0794 µM at Adenosine receptor A2a [3] and 0.316 µM at Adenosine receptor A2b. Besides, at Adenosine receptor A2a [6], the pKb was determined as 6.59.

For the compound `COc1cccc2cc(C(=O)NCCCNC(=O)c3cc4cccc(OC)c4oc3=N)c(=N)oc12`, the inhibition in experiment [1] is 31%; on Adenosine receptor A2a [2], > 70%; in experiment [4], > 70%; in experiment [5], 11%. Besides, the Ki is 0.398 µM on Adenosine receptor A2a [3] and 10 µM at Adenosine receptor A2b.

For `COC(=O)/C(C#N)=C/c1cccc(OC)c1O`, the inhibition in experiment [1] is > 70%; at Adenosine receptor A2a [2], > 70%; in experiment [4], > 70%; in experiment [5], 45%. The figures for the Ki on Adenosine receptor A1, on Adenosine receptor A2a [3] and on Adenosine receptor A2b were 2.51 µM, 0.316 µM and 1 µM, respectively.

`COc1cccc2cc(C(=O)Nc3c(C#N)ncn3-c3ccc(F)cc3)c(=N)oc12`: the inhibition in experiment [1] was 46%; at Adenosine receptor A2a [2], > 70%; in experiment [4], 30%; in experiment [5] it was 20%. The Ki on Adenosine receptor A2a [3] was 0.631 µM. Further, the pKb on Adenosine receptor A2a [6] was 6.02.

For `COc1cccc2cc(C(=O)NCC(O)c3ccccc3)c(=N)oc12` (stereo not drawn), the inhibition is 55% in experiment [1], > 70% on Adenosine receptor A2a [2], > 70% in experiment [4] and 8% in experiment [5]. Further, the Ki on Adenosine receptor A2a [3] is 0.501 µM; on Adenosine receptor A2b, 1 µM.

As for `COc1cccc2cc(C(=O)NCCc3ccc(O)cc3)c(=N)oc12`, the inhibition in experiment [1] was 35%; on Adenosine receptor A2a [2] it was > 70%; in experiment [4], > 70%; in experiment [5], 30%. Moreover, the Ki is 0.126 µM at Adenosine receptor A2a [3] and 0.631 µM at Adenosine receptor A2b. Further, the pKb on Adenosine receptor A2a [6] stood at 6.54.

With `COCCNC(=O)c1cc2cccc(OC)c2oc1=N`, the inhibition in experiment [1] is > 70%; on Adenosine receptor A2a [2], > 70%; in experiment [4] it was 43%; in experiment [5], 15%. Moreover, the Ki on Adenosine receptor A1 was 6.31 µM; on Adenosine receptor A2a [3], 0.501 µM.

For `COc1cccc2cc(C(=O)NCCCN3CCN(CCCNC(=O)c4cc5cccc(OC)c5oc4=N)CC3)c(=N)oc12`, the inhibition in experiment [1] is > 70%; on Adenosine receptor A2a [2], > 70%; in experiment [4] it was > 70%; in experiment [5] it was 20%. The Ki was 2.51 µM on Adenosine receptor A1, 0.316 µM on Adenosine receptor A2a [3] and 10 µM at Adenosine receptor A2b.

For `COc1cccc2cc(C(=O)NCCCCCO)c(=N)oc12`, the inhibition in experiment [1] was 44%; on Adenosine receptor A2a [2], > 70%; in experiment [4] it was > 70%; in experiment [5], 13%. The Ki at Adenosine receptor A2a [3] is 1 µM; at Adenosine receptor A2b, 1.26 µM.

For `COc1cccc2cc(C(=O)NC3CCCCC3)c(=N)oc12`, the inhibition is 40% in experiment [1], > 70% on Adenosine receptor A2a [2], > 70% in experiment [4] and 16% in experiment [5]. Besides, the Ki was 0.398 µM on Adenosine receptor A2a [3] and 20 µM at Adenosine receptor A2b. At Adenosine receptor A2a [6], the pKb amounted to 6.1.
